“And” between values parts separate entries of the source, which are not always exact repeats. Equal entries are not always repeated. The source made the active and inactive calls.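 Rule for the calls: active = fitted AC50 at or below twice the top valid tested dose for that sample, with falling signal; inconclusive = flat curve with 30 to 70% inhibition, or poor fit; inactive = the rest.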
tested on: not listed separately; assay: fluconazole-resistant Candida isolate growth inhibitors – retest at dose, dry powder, set 2, confirmation (AID 623897); conditions: C. albicans CaCi-17 growth, Alamar Blue fluorescence, 48 h; at 26 µM (top of the series)
Outline: (§1)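 schedule = growth 48 h at 37 °C, dye 2 h | technique = Alamar Blue fluorescence | control set = amphotericin B 10 µM as positive control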

Structure (SMILES)	activity change, negative = inhibition
CCCCN1C(=O)N(c2ccc(C)cc2)C2(CCCCC2)C1=O	9.41% (inactive)
Cc1ccc(N2C(=O)NC(=O)C23CCCCC3)cc1	5.65% (inactive)
CCOC(=O)N1C(=O)C2(CCCCC2)N(C(C)C)C1=S	-6.94% (inactive)
Cc1ccc(N2C(=S)N(C(=O)OCc3ccccc3)C(=O)C23CCCCC3)cc1	5.07% (inactive)
Cc1ccc(N2C(=S)N(C)C(=O)C23CCCCC3)cc1	-21% (inactive)
CCCC(=O)N1C(=O)C2(CCCCC2)N(c2ccc(C)cc2)C1=S	8.69% (inactive)
CCOC(=O)N1C(=O)C2(CCC2)N(c2ccc(C)cc2)C1=S	13.1% (inactive)
Cc1ccc(N2C(=O)C(=O)NC2=S)cc1	5.65% (inactive)
CCCCN1C(=O)C2(CCCCC2)N(c2ccc(C)cc2)C1=S	-7.78% (inactive)
O=C1NC(=S)N(c2ccc(F)cc2)C12CCCCC2	-18.2% (inactive)
Cc1ccc(N2C(=O)C3(CCCCC3)NC2=S)cc1	5.29% (inactive)
CCOC(=O)N1C(=S)N(c2ccc(C)cc2)C(=O)C12CCCCC2	3.4% (inactive)
CC(C)N1C(=S)NC(=O)C12CCCCC2	-18.9% (inactive)
CCCc1ccc(N2C(=S)N(C(=O)OCC)C(=O)C23CCCCC3)cc1	-11.5% (inactive)
CCOC(=O)N1C(=O)C2(CCCCC2)N(c2ccc(CC)cc2)C1=S	-31.8% (inactive)
CCOC(=O)N1C(=S)N(c2ccc(C)cc2)C2(CCCCC2)C1=NCc1ccccc1	5.9% (inactive)
CCCOC(=O)N1C(=O)C2(CCCCC2)N(c2ccc(C)cc2)C1=S	17.3% (inactive)

Structure (SMILES)	activity change, negative = inhibition
Cc1ccc(N2C(=O)N(C)C(=O)C23CCCCC3)cc1	0.531% (inactive)
Cc1ccc(N2CC(=O)NC2=O)cc1	-8.61% (inactive)
Cc1ccc(N2C(=S)N(C(=O)OC(C)C)C(=O)C23CCCCC3)cc1	7.31% (inactive)
Cc1ccc(N2C(=S)N(S(C)(=O)=O)C(=O)C23CCCCC3)cc1	3.7% (inactive)
O=C1NC(=S)NC12CCCCC2	2.58% (inactive)
Cc1ccc(N2C(=S)NC(=O)C23CCCCC3)cc1	-4.65% (inactive)
CCOC(=O)N1C(=O)C2(CCCC2)N(c2ccc(C)cc2)C1=S	1.68% (inactive)
O=C1NC(=S)N(Cc2ccccc2)C12CCCCC2	0.955% (inactive)
CCOC(=O)N1C(=O)C(C)(C)N(c2ccc(C)cc2)C1=S	11.1% (inactive)
Cc1ccc(N2C(=S)NC(=O)C23CCCC3)cc1	4.84% (inactive)
CCOC(=O)N1C(=S)NC(=O)C12CCCCC2	8.62% (inactive)
CCOC(=O)N1C(=O)C2(CCOCC2)N(c2ccc(C)cc2)C1=S	0.474% (inactive)
CCOC(=O)N1C(=O)C2(CCCCC2)NC1=S	-0.208% (inactive)
Cc1ccc(N2C(=S)N(C(=O)Oc3ccccc3)C(=O)C23CCCCC3)cc1	1.41% (inactive)
Cc1ccc(N2C(=S)NC(=O)C2(C)C)cc1	2.64% (inactive)
CCOC(=O)N1C(=O)C2(CCCCC2)N(c2ccc(C(C)C)cc2)C1=S	8.52% (inactive)

tested on: C. albicans CaCi-17 growth, Alamar Blue fluorescence, 48 h; assay: as above; conditions: not given
Outline: as §1

Structure (SMILES)	AC50
CCOC(=O)N1C(=O)C2(CCCCC2)N(c2ccc(-c3ccccc3)cc2)C1=S	> 52 µM (inactive)
Cc1ccc(N2C(=S)NC(=O)C23CCOCC3)cc1	> 52 µM (inactive)
Cc1ccc(N2C(=S)N(C)C(=O)C23CCCCC3)cc1	> 52 µM (inactive)
CCOC(=O)N1C(=O)C2(CCCCC2)N(c2ccccc2C)C1=S	23.9 µM
CCOC(=O)N1C(=O)C2(CCCCC2)N(c2ccc(C(C)(C)C)cc2)C1=S	> 52 µM (inactive)
Cc1ccc(N2CC(=O)NC2=S)cc1	> 52 µM (inactive)
COC(=O)N1C(=O)C2(CCCCC2)N(c2ccc(C)cc2)C1=S	17.1 µM
CCOC(=O)N1C(=O)C2(CCCCC2)N(c2ccc(C(F)(F)F)cc2)C1=S	16.2 µM
O=C1NC(=S)N(c2ccccc2)C12CCCCC2	> 52 µM (inactive)
CC1/C=C/C=C\C=C\C=C\C=C\C=C\C=C\C(O[C@H]2OC(C)C(O)C(N)C2O)CC2OC(O)(CC(O)CC(O)C(O)CCC(O)CC(O)CC(=O)OC(C)C(C)C1O)CC(O)C2C(=O)O (some centres not stated)	0.0301 µM
CCOC(=O)N1C(=O)C2(CCCCC2)N(c2ccc(C)cc2)C1=S	8.5 µM and 9.7 µM
CCOC(=O)N1C(=O)C2(CCCCC2)N(Cc2ccccc2)C1=S	22.8 µM
CCOC(=O)N1C(=O)N(c2ccc(C)cc2)C2(CCCCC2)C1=O	> 52 µM (inactive)
CCOC(=O)N1C(=O)C2(CCCCC2)N(c2ccc(C#N)cc2)C1=S	1.76 µM
Cc1ccc(N2C(=S)NC(=O)C23CCC3)cc1	> 52 µM (inactive)
CCOC(=O)N1C(=O)C2(CCCCC2)N(c2cccc(C)c2)C1=S	8.16 µM
CCOC(=O)N1C(=O)C2(CCCCC2)N(c2ccccc2)C1=S	4.15 µM
CCOC(=O)N1C(=O)C2(CCCCC2)N(c2ccc(F)cc2)C1=S	0.946 µM
CCOC(=O)N1C(=O)C2(CCCCC2)N(c2ccc(Cl)cc2)C1=S	1.37 µM
